# INS promoter act: TRM-6 insulin promoter activation. TRM-6 cells (human fetal islet line), insulin promoter eGFP reporter, imaging; plate-scaled: unstimulated 0, stimulated control 100. activation, % at 2 µM. 130,000 tested, 0.81% active. AID 1296;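 active = activation at 2 µM above a set limit, confirmed on inspection of the cell images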;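 note: share of cells whose green reporter signal exceeds an intensity cutoff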
#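 Material: TRM-6 insulin promoter–eGFP reporter cells. Buffer or medium: Low-glucose (5.5 mM) medium with tamoxifen. Probe or stimulus: tamoxifen at 0.75 µM added at seeding for reporter induction. Times: tamoxifen pre-incubation 15 h overnight, then compound exposure 48 h at 37 °C. Detection: high-content imaging of fixed cells with Hoechst nuclear stain.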
# An asterisk follows results filed as active. This is one part of a sample in which hits are shown more often than they occur.
SMILES,INS promoter act
CCN=C1SC(CC(=O)NCCc2ccc(OC)c(OC)c2)C(=O)N1CC (centres undefined),0
CC(Oc1ccc(C(=O)NCCc2ccccc2)cc1)C(=O)O (centres undefined),0
COc1ccc(NC(=O)c2ccc([N+](=O)[O-])cc2[N+](=O)[O-])c(OC)c1,9
COc1ccc(-c2[nH]nc3c2C(c2ccc(OC(=O)N4CCOCC4)cc2)C(C#N)=C(N)O3)cc1 (centres undefined),0
Cc1n[nH]c(=S)n1/N=C/c1ccc(OCc2ccc(Cl)cc2)cc1,0
O=C(O)C1CCCN(C(=O)NCc2ccccc2)C1 (centres undefined),5
COc1ccc(NC(=O)CCN2C(=O)C3C4CCC(C4)C3C2=O)cc1 (centres undefined),8
CCOc1ccc(NC(=S)NC(C)c2cccs2)cc1 (centres undefined),7
O=C1CCCCC1C(Nc1ccc(Cl)cc1)c1ccccc1 (centres undefined),214*
O=C(O)CCC(=O)Nc1ccc(Br)c(Cl)c1,-2
O=C(Nc1ccccc1)Nc1cccc(Cl)c1Cl,-8
COc1ccc(-n2nc(C#N)c(Cl)cc2=O)cc1,4
COc1ccccc1N1CCN(S(=O)(=O)c2ccc3c(c2)n(C)c(=O)n3C)CC1,115
C=CCn1c(=O)n(C(=O)OCC)c2cc(Br)ccc21,0
Cn1cc(Cl)c(C(=O)NNC(=S)NC2CCCCC2)n1,492*
O=C(/C=C/c1cccc(Cl)c1)Nn1c(-c2cccs2)nc2ccccc2c1=O,-9
Cc1ccc(C(=O)N2CCN(C(=O)CN3CCOCC3)C2)cc1,-4
FC(F)(F)c1cnc(Sc2nnc(-c3cccs3)n2CC2CCCO2)c(Cl)c1 (centres undefined),-8
O=C(Nc1ccccn1)c1ccc(S(=O)(=O)c2ccc(Cl)cc2)cc1,-3
CCSc1cc(N2CCOCC2)nc(-c2ccc(Cl)cc2)n1,0
CC(=O)c1ccc(NS(=O)(=O)c2ccc(N)cc2)cc1,-6
COCCCN1CN(Cc2ccccc2)CNC1=S,-2
COc1ccc(N(C(=O)c2ccco2)S(=O)(=O)c2ccc(F)cc2)cc1,456*
Cc1cc(-n2nc(C)cc2C)nc(N)n1,-8
CC(=O)c1ccc2cccc3c2c1N=CN3C,130*
SMILES,INS promoter act
COc1ccccc1NS(=O)(=O)c1ccc(N/N=C(\C)C(C)C)c([N+](=O)[O-])c1,-9
COc1ccccc1/C=C1\S/C(=N/NC(=O)c2cccc(Br)c2)NC1=O,-8
CCC(NC(=O)c1ccc([N+](=O)[O-])cc1[N+](=O)[O-])c1ccccc1 (centres undefined),80*
O=C(CN1CCOCC1)Nc1ccc(S(=O)(=O)NC2CCCCC2)cc1,200*
CCN(CC(=O)Nc1ccc(NC(C)=O)cc1)c1ccc(C(F)(F)F)cn1,-7
O=C1CCC(C(=O)Nc2cccc(Oc3ccccc3)c2)=NN1,9
CCN1CCC(NC(=O)Nc2cc(Cl)ccc2OC)CC1,0
CC1CCN(C(=O)CSCC(=O)Nc2nc(-c3cccs3)cs2)CC1,0
COCCC(=O)N1CCCC(C(=O)c2ccc(Oc3ccccc3)cc2)C1 (centres undefined),542*
Cn1cc(/C=N/NC(=O)COc2ccccc2[N+](=O)[O-])c2ccccc21,-9
CC(C)(C)N(C(=O)Cn1nnc(-c2ccc(F)cc2)n1)C(C(=O)NC1CCCC1)c1ccncc1 (centres undefined),132
CC(C)[C@H](NC(=O)c1ccccc1)C(=O)OCC(=O)N1CC2(C)CC1CC(C)(C)C2 (some centres undefined),7
CCOC(=O)CSc1ccc(S(=O)(=O)N(C)C2CCCCC2)cc1[N+](=O)[O-],-3
Cc1cc(C)c(S(=O)(=O)NCC(=O)NCc2ccco2)c(C)c1,0
CNC(=O)CSc1nc(-c2ccccc2)c(-c2ccccc2)[nH]1,0
O=[N+]([O-])c1cc(C(F)(F)F)ccc1N1CCN(S(=O)(=O)c2ccc3c(c2)CCCC3)CC1,0
Cc1cccc(-n2c(C)cc(C=C3C(=O)c4ccccc4C3=O)c2C)c1,7
COCCNC(=O)/C(C#N)=C/c1ccc(OCC(=O)NC2CCCCC2)cc1,129
O=C(NCC(c1cccnc1)N1CCOCC1)NC1CCCCC1 (centres undefined),7
O=C(NNc1ccc([N+](=O)[O-])cc1)C12CC3CC(CC(C3)C1)C2,-6
CCOC(=O)N1CCC(N2CCN(S(=O)(=O)c3ccc4ccccc4c3)CC2)CC1,5
CCc1[nH]nc(C(=O)N2CCCC(CCC(=O)N3CCN(c4ccccn4)CC3)C2)c1C (centres undefined),0
O=C(CN1CCCCC1)Nc1ccc(S(=O)(=O)N2CCOCC2)cc1,4
O=C(Nc1cccc(-c2cnc3ccccc3n2)c1)c1cccc(NC(=O)c2ccco2)c1,7
CC[n+]1c(/C=C/C=C/N(C(C)=O)c2ccccc2)sc2ccccc21,203*
SMILES,INS promoter act
Cc1ccc(S(=O)(=O)Oc2ccccc2/C=N/NC(N)=S)cc1,103*
CC(NC(=O)C(C(=O)c1cccc([N+](=O)[O-])c1)n1cc(Cl)ccc1=O)c1ccccc1 (centres undefined),119
O=C(CSc1nnc2n(C3CCCC3)c(=O)c3ccccc3n12)N1CCCCCC1,121*
CCOC(=O)n1c(=O)n(Cc2ccccc2C)c2ccccc21,0
CC(C)NC(=O)c1cc2ccccc2o1,-27
COc1ccc(N2CCN(CCCNC(=O)Nc3ccccc3)CC2)cc1,229
CC(NC(=O)Cn1cc(C(F)(F)F)ccc1=O)c1ccc(F)cc1 (centres undefined),0
COc1ccc(CCn2nnnc2C(C(C)C)N2CCN(c3ncccn3)CC2)cc1OC (centres undefined),170*
COC(=O)c1c(NC(=O)Cc2cccs2)sc(C(=O)NC2CCCCC2)c1C,290
CCCNC(=O)c1cnc(Sc2ncc(C(F)(F)F)cc2Cl)n1C,9
CCCOc1cccc(NC(=O)OC2CCN(C)CC2)c1,-8
CC(=O)NN1C(=O)/C(=C/c2ccc(C(C)C)cc2)SC1=S,-9
Cc1ccc(-c2nnn(CC(=O)N(CC3CCCO3)C(C(=O)NC3CCCC3)c3ccc(F)cc3)n2)o1 (centres undefined),500*
CCCC(=O)Nc1ccc(C(=O)Nc2nnc(COCC)s2)cc1,408*
O=C(O)C(NS(=O)(=O)c1ccc(F)cc1)c1ccccc1 (centres undefined),-6
FC(F)(F)c1cc(-c2ccco2)nc(NCCc2ccccc2)n1,-8
COC(=O)C1=C(C)N(CCc2c[nH]c3ccccc23)C(=O)/C1=C\N(C)C,409*
CCCCN1C(=O)C2C(C(=O)Nc3cccc(OC)c3)C3C=CC2(O3)C1C(=O)NC1CCCCC1C (centres undefined),126
COc1cccc(NC(=O)CN2C(=O)NC(C)(CC(C)C)C2=O)c1 (centres undefined),2
CCCn1c2c(c(O)c(C(=O)Nc3nc4ccccc4s3)c1=O)CCCC2,5
CCOCC(=O)Nc1nnc(COC)s1,-3
CCOC(=O)C1CCCN(C(=O)Cc2ccc(Cl)cc2)C1 (centres undefined),85*
CC(OC(=O)c1cc2sccc2n1C)C(=O)NCc1ccc(F)cc1 (centres undefined),-8
COc1ccc(C(C)=O)cc1COc1ccc(-n2cnnn2)cc1,8
Cc1cccc(C)c1N(CC(=O)N1CCN(c2ccccc2F)CC1)S(C)(=O)=O,7
Cc1cccc(-c2nnc(NC(=O)c3cccs3)s2)c1,2
COc1cc(C2NC(=S)NC(C)=C2C(=O)Nc2ccc(C)cc2)ccc1O (centres undefined),7

# Assay outcomes as filed in PubChem BioAssay.
